We go through 2 compounds from ChEMBL document CHEMBL1921669, “In vivo PET imaging of histone deacetylases by 18F-suberoylanilide hydroxamic acid (18F-SAHA)” (J Med Chem, 2011).

Data set [1] relates to Nucleic Acid. As to the kind of experiment: Ratio of drug uptake in tumor to muscle in human A2780 cells xenografted Nu/Nu mouse at 2 mg in 100 uL of 60% PEG400 40% water, ip after 3 hrs by PET-CT analysis. The class given is ADME, organism-based. Particulars: in vivo; call rule not given here. The gist of the method:
(§1)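 Nu/Nu mice (n = 5) bearing subcutaneous flank A2780 human ovarian cancer xenografts (10⁶ cells in Matrigel per flank), imaged 10 days after implantation. ¹⁸F-labelled tracer PET-CT under isoflurane anaesthesia (1.5%, O₂ 2 L/min), each acquisition ~80 min. […] Read-out: tumor/muscle uptake ratio.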
In general terms: In xenograft studies the graft and the host belong to different species.

Data set [2] has as its system Kidney. In words: Biodistribution in C57BL/6 mouse kidney at 241 +/- 18 uCi, iv. The class given is ADME, organism-based. Particulars: in vivo. The gist of the method:
(§2)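 Six C57BL/6 mice got the 18F tracer by tail-vein iv injection. Groups were sacrificed at 1 h (n = 3) and 3 h (n = 3) after dosing. Tissues were excised and weighed, and 18F activity was counted by gamma counter. Values are expressed as % injected dose per gram of tissue.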

Data set [3] concerns Mus musculus. In words: Biodistribution in C57BL/6 mouse whole blood at 243 +/- 25 uCi, iv using 60% PEG400, 40% water formulation. The class given is ADME, organism-based. Particulars: in vivo. The gist of the method: (§3)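 The 18F tracer was given to C57BL/6 mice by tail-vein iv bolus, n = 3 per vehicle. Vehicles were 60% PEG400 in water, 10% DMSO in water, or 20% DMAC:Solutol (1:1) in saline. Serial retro-orbital blood was drawn into tared capillary tubes, weighed and gamma-counted to give the blood time-activity curve.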

In data set [4] the test system is Brain. In words: Biodistribution in C57BL/6 mouse brain at 241 +/- 18 uCi, iv. Format: ADME, organism-based. To be noted: in vivo. The gist of the method:
as §2

Data set [5] deals with Nucleic Acid. As to the kind of experiment: Ratio of drug uptake in tumor to muscle in human A2780 cells xenografted Nu/Nu mouse at 2 mg in 100 uL of 60% PEG400 40% water, ip administered as 2 dose every 24 hrs interval measured after 3 hrs of post last dose by PET-CT analysis. Particulars: in vivo. The class given is ADME, organism-based. The gist of the method: as §1
Data set [6] has as its system Mus musculus. In words: Biodistribution in C57BL/6 mouse thymus at 241 +/- 18 uCi, iv. The class given is ADME, organism-based. Particulars: in vivo. The gist of the method: as §2
The subject of data set [7] is Mus musculus. As to the kind of experiment: Biodistribution in human A2780 cells xenografted Nu/Nu mouse tumor at 2 mg in 100 uL of 60% PEG400 40% water, ip by PET-CT analysis. The class given is ADME, organism-based, Neoplasm. To be noted: in vivo, TDE = time-dependent effect. The method in brief:
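Nu/Nu mice (n = 5) carried subcutaneous A2780 human ovarian cancer implants (10⁶ cells in Matrigel per flank) and were imaged 10 days later under isoflurane 1.5%. The 18F tracer was scanned by PET-CT (about 80 min acquisition) before and after competition. […] Read-out was the tumor/muscle ratio.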

Data set [8] in a line: Initial half life in iv dosed mouse plasma. The class given is ADME, organism-based. To be noted: read-out: alphat1/2.
In data set [9] the test system is Heart. As to the kind of experiment: Biodistribution in C57BL/6 mouse heart at 241 +/- 18 uCi, iv. The class given is ADME, organism-based. Particulars: in vivo. The gist of the method: as §2
Data set [10] concerns Liver. In words: Biodistribution in C57BL/6 mouse liver at 241 +/- 18 uCi, iv. The class given is ADME, organism-based. Particulars: in vivo. The gist of the method:
as §2

The subject of data set [11] is Blood. As to the kind of experiment: Biodistribution in C57BL/6 mouse blood at 241 +/- 18 uCi, iv. Format: ADME, organism-based. To be noted: in vivo. The method in brief:
as §2

The test system of data set [12] is Mus musculus. In words: Biodistribution in C57BL/6 mouse whole blood at 243 +/- 25 uCi, iv using 10% DMSO, 90% water formulation. Format: ADME, organism-based. Particulars: in vivo. The method in brief:
as §3

Data set [13] concerns Mus musculus. In words: Biodistribution in C57BL/6 mouse whole blood at 243 +/- 25 uCi, iv using […] dimethylacetamide, 10% Solutol HS15, 80% PBS formulation. The class given is ADME, organism-based. To be noted: in vivo. The method in brief:
as §3

The target in data set [14] is Histone deacetylase 3 (Homo sapiens, UniProt O15379). In words: Inhibition of human recombinant full-length HDAC3 using fluorophore conjugated substrate by fluorescence assay.
Data set [15] has as its target Histone deacetylase 2 (Homo sapiens, UniProt Q92769). As to the kind of experiment: Inhibition of human recombinant full-length HDAC2 using fluorophore conjugated substrate by fluorescence assay.
For data set [16], the target named is Histone deacetylase 1 (Homo sapiens, UniProt Q13547). In words: Inhibition of human recombinant full-length HDAC1 using fluorophore conjugated substrate by fluorescence assay.
Data set [17] concerns the target T1, Protein deacetylase HDAC6 (Homo sapiens, UniProt Q9UBN7).
T1 sequence (Q9UBN7 whole entry): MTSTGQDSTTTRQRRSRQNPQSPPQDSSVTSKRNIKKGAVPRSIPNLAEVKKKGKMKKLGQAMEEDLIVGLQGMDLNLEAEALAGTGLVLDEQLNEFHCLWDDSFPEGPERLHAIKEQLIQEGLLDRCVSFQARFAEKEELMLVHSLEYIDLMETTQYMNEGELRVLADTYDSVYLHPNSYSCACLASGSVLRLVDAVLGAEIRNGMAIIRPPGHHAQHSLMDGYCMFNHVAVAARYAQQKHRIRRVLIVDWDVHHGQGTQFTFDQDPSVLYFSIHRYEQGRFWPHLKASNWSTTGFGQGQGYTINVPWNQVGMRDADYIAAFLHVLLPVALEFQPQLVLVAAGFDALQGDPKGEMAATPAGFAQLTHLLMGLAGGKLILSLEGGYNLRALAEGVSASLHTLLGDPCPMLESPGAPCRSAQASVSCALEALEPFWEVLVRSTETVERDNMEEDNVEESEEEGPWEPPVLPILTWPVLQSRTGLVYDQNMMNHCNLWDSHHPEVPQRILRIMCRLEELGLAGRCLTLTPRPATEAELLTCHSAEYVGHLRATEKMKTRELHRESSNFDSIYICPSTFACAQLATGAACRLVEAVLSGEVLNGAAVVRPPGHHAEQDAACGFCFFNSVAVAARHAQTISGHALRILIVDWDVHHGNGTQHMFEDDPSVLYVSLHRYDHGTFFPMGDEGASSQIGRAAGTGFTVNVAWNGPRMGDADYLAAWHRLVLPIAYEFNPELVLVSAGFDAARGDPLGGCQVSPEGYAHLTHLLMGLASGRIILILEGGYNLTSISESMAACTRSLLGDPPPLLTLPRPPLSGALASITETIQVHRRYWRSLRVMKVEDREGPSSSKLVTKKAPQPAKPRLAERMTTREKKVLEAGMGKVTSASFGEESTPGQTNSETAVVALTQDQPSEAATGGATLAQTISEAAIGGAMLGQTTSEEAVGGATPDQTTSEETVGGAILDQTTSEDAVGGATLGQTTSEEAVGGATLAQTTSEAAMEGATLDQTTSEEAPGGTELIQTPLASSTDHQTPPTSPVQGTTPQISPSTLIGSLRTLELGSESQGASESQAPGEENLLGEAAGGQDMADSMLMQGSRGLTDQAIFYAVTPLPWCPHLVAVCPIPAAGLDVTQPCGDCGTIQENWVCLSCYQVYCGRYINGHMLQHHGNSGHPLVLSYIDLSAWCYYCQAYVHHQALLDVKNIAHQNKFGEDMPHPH
As to the kind of experiment: Inhibition of human recombinant full-length HDAC6 using fluorophore conjugated substrate by fluorescence assay.

Each structure is given as a SMILES string.

Histone deacetylase 1, sequence (Q13547 whole entry): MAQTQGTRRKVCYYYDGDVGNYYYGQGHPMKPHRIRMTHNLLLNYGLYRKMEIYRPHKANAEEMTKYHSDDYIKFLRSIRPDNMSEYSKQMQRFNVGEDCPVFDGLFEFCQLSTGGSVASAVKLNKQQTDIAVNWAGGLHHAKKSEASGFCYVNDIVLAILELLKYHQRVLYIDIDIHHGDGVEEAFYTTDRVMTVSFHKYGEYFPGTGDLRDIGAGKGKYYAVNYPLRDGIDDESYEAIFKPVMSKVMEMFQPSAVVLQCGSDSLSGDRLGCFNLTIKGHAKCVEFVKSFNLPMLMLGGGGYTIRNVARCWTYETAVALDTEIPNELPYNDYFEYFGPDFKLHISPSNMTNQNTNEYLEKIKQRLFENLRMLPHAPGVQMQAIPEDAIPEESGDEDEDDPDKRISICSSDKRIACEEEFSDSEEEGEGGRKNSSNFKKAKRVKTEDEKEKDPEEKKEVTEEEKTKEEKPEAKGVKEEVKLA
Histone deacetylase 2, sequence (Q92769 whole entry): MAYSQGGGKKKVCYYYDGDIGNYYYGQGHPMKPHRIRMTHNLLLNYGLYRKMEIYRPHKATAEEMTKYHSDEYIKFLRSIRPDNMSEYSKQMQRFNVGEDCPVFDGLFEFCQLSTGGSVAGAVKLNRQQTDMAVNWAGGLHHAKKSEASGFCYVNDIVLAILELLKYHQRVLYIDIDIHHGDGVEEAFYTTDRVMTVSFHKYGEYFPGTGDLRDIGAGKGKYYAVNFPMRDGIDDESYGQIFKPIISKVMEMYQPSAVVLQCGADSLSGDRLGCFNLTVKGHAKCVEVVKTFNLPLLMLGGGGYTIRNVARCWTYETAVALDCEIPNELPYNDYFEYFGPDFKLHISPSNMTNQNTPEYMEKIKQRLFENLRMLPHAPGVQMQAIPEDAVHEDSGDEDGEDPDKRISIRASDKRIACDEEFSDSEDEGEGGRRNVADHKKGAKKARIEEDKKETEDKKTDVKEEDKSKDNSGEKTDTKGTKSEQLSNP
Histone deacetylase 3, sequence (O15379 whole entry): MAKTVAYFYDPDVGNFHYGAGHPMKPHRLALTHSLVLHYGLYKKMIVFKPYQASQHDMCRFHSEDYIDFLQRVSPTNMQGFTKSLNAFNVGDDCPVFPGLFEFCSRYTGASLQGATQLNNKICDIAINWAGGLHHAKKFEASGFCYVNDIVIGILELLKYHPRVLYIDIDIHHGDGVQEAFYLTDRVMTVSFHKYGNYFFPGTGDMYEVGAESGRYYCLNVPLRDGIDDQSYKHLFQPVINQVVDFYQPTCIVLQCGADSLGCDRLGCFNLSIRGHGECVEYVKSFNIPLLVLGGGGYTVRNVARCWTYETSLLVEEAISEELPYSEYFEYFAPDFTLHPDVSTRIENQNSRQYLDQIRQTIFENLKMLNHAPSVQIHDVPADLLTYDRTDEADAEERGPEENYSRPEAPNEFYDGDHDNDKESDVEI

Take `O=C(CCCCCCC(=O)Nc1ccc([18F])cc1)NO`: the Ratio in [1] was determined as 1.7; in [5], 1.3. In addition, the Drug uptake entry was “Active” in data set [2]; less than 1 % ID/g in data set [3]; “Active” in data set [4]; “Active” in [6]; “tde” in data set [7]; “Active” in data set [9]. Also, the Drug uptake entry in data set [10] is “Active”; in data set [11], “Active”; in data set [12], 3 % ID/g; in data set [13] it was 6 % ID/g. In [8], the half-life was less than 1 min.

Regarding `O=C(CCCCCCC(=O)Nc1ccc([19F])cc1)NO`, the IC50 was determined as 23.9 nM in [14], 12.7 nM in data set [15], 9 nM in data set [16] and 50.2 nM in [17].

Broadly, the IC50 is the midpoint of a concentration-inhibition curve.
